The list is not random: actives were taken first. Their share in the collection is about 1.5%.
b-catenin transl: modulators of beta-catenin nuclear translocation, primary screen, imaging, HeLa cells, immunofluorescence, high-content. hit rate 0.3% among 190,000. nuclear translocation activity, % at 5 µM. AID 1665, 2009;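 active means nuclear translocation activity above 50% at 5 µM, with a well cell count of 50 or more; inconclusive means wells under 50 cells across six images, flagged as toxic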;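 further: per-cell ratio of nuclear to cytoplasmic median beta-catenin stain intensity; plate controls were DMSO negative control for no effect and GSK-3 inhibitor IX positive control for full effect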
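Assay system: human HeLa cells, native beta-catenin; doses: 5 µM primary, 0.02–20 µM confirmation; incubation: compound treatment 24 h, 37°C, 5% CO2; technique: fluorescence imaging of beta-catenin antibody stain plus DAPI; measure: % activation, nuclear-to-cytoplasmic median beta-catenin signal ratio per cell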
Dynein cargo inh: inhibitors of GR-EGFP nuclear translocation, primary screen, dynein cargo transport inhibitor project, imaging, high-content, 3617.4 mouse cells; test concentration mostly 20 µM; stimulated with dexamethasone, 1 µM; stronger effect = lower value; z-score, hits read low; hit rate 0.47% among 220,000;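 active means plate z-score of nuclear minus cytoplasmic receptor signal below a set negative limit, without overly bright fluorescence or cell loss, cut at about -3.5 in these data, passing the limit was not always enough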;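 further: z-score of nuclear minus cytoplasmic ring GR-EGFP intensity difference per well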
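Buffer or medium: tet-free, stripped-serum medium; Also added: dexamethasone, 1.0 µM final; Technique: high-content fluorescence imaging after fixation; Times: 48 h induction, 1 h compound, 30 min dex at 37 °C; Read-out: per-cell GR-EGFP intensity, nucleus versus surrounding cytoplasmic ring, well-averaged.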
MT stabilizer: microtubule stabilizers in HeLa cells, primary screen, imaging, high-content imaging; HeLa tubulin immunostaining HCS, 24 h; share of cells brighter than vehicle mean+2SD; % tubulin-high responders, % at 10 µM; hit rate 0.83% among 200,000;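 active means plate Z-score above 3 for both tubulin-high and condensed-nucleus cell shares, with cell loss under 80%, at 10 µM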;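 further: anti alpha tubulin signal scored within the nucleus-defined area of each cell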
Tb hexokinase: Trypanosoma brucei hexokinase 1 inhibitors, primary screen, biochemical, G6PDH-coupled NADH absorbance, MLSCN library | hexokinase 1 [Trypanosoma brucei] | recombinant TbHK1, G6PDH-coupled NADH A340 | inhibition, % at 10 µM | hit rate 0.11% among 220,000;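 active means inhibition of 50% or more in the single-dose primary screen; inactive means inhibition below 50%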
Rad51 HR inh: human RAD51 strand exchange inhibitors, primary screen, biochemical, fluorescence | DNA repair protein RAD51 homolog 1 (Homo sapiens), Q06609 | hRad51 DNA strand exchange, fluorescence dequenching | inhibition, % at 10 µM | hit rate 0.085% among 200,000;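 active means inhibition above 40% at the single screening dose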;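 further: 0% = DMSO control wells and 100% = blanks with heterologous ssDNA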
Target sequence (Q06609 whole entry, looked up): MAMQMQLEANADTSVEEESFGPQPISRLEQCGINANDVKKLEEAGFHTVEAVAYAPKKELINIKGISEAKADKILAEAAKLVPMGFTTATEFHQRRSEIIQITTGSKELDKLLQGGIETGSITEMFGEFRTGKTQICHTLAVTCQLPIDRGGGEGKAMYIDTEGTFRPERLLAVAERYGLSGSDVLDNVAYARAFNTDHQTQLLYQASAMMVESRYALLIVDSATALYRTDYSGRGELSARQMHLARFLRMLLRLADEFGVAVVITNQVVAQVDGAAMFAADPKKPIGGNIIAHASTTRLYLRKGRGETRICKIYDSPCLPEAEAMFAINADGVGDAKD
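System: human Rad51 nucleoprotein filaments preassembled on unlabelled ssDNA. Reagent: labelled 47-mer dsDNA for strand exchange. Schedule: 30-min compound preincubation and 15-min exchange, both room temperature. Measured by: FRET fluorescence dequenching, excitation 485 nm, emission 520 nm. Read-out: Fluorescence-based percent inhibition, control- and blank-normalised. Benchmarks: plate controls and plate blanks.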
Dynein confirm: dynein cargo transport inhibitors, GR-EGFP translocation, confirmation, imaging, high-content imaging, GR-EGFP cells | 3617.4 GR-EGFP nuclear translocation imaging, dexamethasone-induced | shares compounds with Dynein cargo inh | calls only at 20 µM | hit rate 69% among 1,000;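 active means inhibition of receptor movement into the nucleus at or above a set limit in both runs, with normal cell brightness and cell count; inconclusive means limit reached in only one run, brightness and count normal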;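 further: dexamethasone at 1 µM final in well for 30 min; nuclear minus cytoplasmic GR-EGFP mean intensity difference in channel 2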
An asterisk follows results filed as active; i = inactive; ? = inconclusive; nt = no result shown; + = active, no number.

SMILES | b-catenin transl | Dynein cargo inh | MT stabilizer | Tb hexokinase | Rad51 HR inh | Dynein confirm
Cn1c(NCc2cc(Br)ccc2O)nc2ccccc21 | -2 | -0.69 | 2 | 7 | 3 | nt
CC(=O)O[C@@H]1C[C@H]2C(C)(C)C(=O)C=C[C@]2(C)[C@H]2CC[C@@]3(C)[C@H](c4ccoc4)OC(=O)[C@H]4O[C@]43[C@@]21C | nt | -3.9* | 15 | 1 | 8 | +
Cc1cc(C(=O)Cn2ncc(Cl)c(Cl)c2=O)c(C)n1CC(F)(F)F | -4 | -5.1* | 3 | -3 | 1 | +
COCCN(CC(=O)NC1CCCCC1)C(=O)/C=C/C(=O)c1ccc(OC)cc1O | 0 | -3.7* | 2 | -8 | nt | +
CCOC(=S)SCC(=O)Nc1nc(C)c(C)s1 | 1 | -3.9* | nt | -6 | 11 | +
CCOC(=O)c1c(NC(=O)/C=C/C(=O)O)sc(C)c1-c1ccc(Cl)cc1 | -1 | -8.2* | 4 | -10 | -8 | +
c1cncc(-c2nc(-c3ccco3)cs2)c1 | -4 | -4.5* | 2 | 0 | 2 | i
Cc1ccc(-c2nc(NC(=O)c3nn(C)cc3[N+](=O)[O-])sc2C)cc1 | 1 | -3.8* | 55 | -20 | 3 | +
Cc1cccc(NC(=O)C2CC(=O)N(c3ccccc3)C2)c1C (stereo unspecified) | -1 | -0.26 | 4 | 3 | -2 | nt
O=c1c2ccccc2nc(SCc2cc(F)ccc2F)n1C1CCCC1 | -2 | 0.044 | 7 | 6 | -2 | nt
CCCn1nc([N+](=O)[O-])c(C(C#N)c2nc3ccccc3s2)c(Cl)c1=O (stereo unspecified) | -6 | -5.1* | 3 | -17 | 2 | +
O=C(Nc1ccc(Cl)cc1C(=O)Nc1ccccn1)c1ccco1 | -1 | 0.039 | 2 | -5 | 0 | nt
COC(=O)c1cc(=O)n(CCc2ccc(OC)cc2)c(=Nc2ccc(F)c(Cl)c2)s1 | nt | -4.4* | 14 | -16 | 5 | +
Cc1ccc(N=Nc2c(N)[nH]n3c(=O)cc(C)nc23)cc1 | 0 | -0.68 | 4 | -6 | 5 | nt
CCOC(=O)N1CCN(C(=O)C2CCN(Cc3nc(-c4ccccc4C)oc3C)CC2)CC1 | nt | 1.1 | 5 | -4 | nt | nt
COC(=O)CN1C(=S)N(C)C(=O)C1CC(=O)Nc1ccccc1 (stereo unspecified) | -1 | -0.26 | 6 | -1 | 3 | nt
Cc1cccc(Cn2nnc3c2C(=O)c2ccccc2C3=O)c1 | 2 | -0.8 | 4 | -1 | 1 | nt
Cc1ccc(C(=O)Nc2cccc(C(=O)NCc3ccco3)c2)cc1 | nt | -1.2 | 3 | 8 | 6 | nt
CC(=O)n1cc(N(C(=O)CCl)c2ccccc2)c2ccccc21 | 1 | -4.5* | nt | -7 | nt | +
CC(=O)Nc1c([N+](=O)[O-])cc(C)c(Cl)c1[N+](=O)[O-] | -3 | -5.8* | 5 | -9 | 7 | +
Fc1ccc(-c2csc3ncnc(Cl)c23)cc1 | 0 | -2.8 | 4 | 1 | -16 | nt
CC1(C)Cc2nc3sc4c(=O)n(CC(N)=O)cnc4c3cc2CO1 | -2 | 0.37 | 2 | -11 | 6 | nt
C/C(Cl)=C/Cn1c(SC(C)C)nc2c1c(=O)[nH]c(=O)n2C | 1 | -0.23 | 5 | 5 | -9 | nt
COc1ccccc1-c1cc(C(F)(F)F)nc(S(=O)(=O)CCCC(=O)Nc2cc(C)on2)n1 | -2 | 0.23 | 3 | 4 | 0 | nt
COc1cccc(-c2cc(C(=O)Nc3c(C)n(C)n(-c4ccccc4)c3=O)no2)c1 | 0 | 0.62 | 1 | -7 | -9 | nt
SMILES | b-catenin transl | Dynein cargo inh | MT stabilizer | Tb hexokinase | Rad51 HR inh | Dynein confirm
CCOC(=O)c1ccc(N=c2sc(C(=O)OC)cc(=O)n2Cc2ccco2)cc1 | 4 | -6.3* | 58 | -6 | -5 | +
COc1ccccc1OS(=O)(=O)c1ccc(NC(C)=O)cc1 | 0 | 0.93 | 6 | 3 | 3 | nt
COc1ccc(C(=O)c2sc3nc(C)cc(-c4cccs4)c3c2N)cc1OC | -1 | -6.5 | 1 | -13 | -64 | i
CCCCNC(=O)c1sc2nc(C)cc(COC)c2c1-n1cccc1 | -1 | -0.3 | 5 | 5 | nt | nt
Cc1onc(-c2ccccc2)c1-c1nc2cc(Cl)ccc2c(=O)o1 | -1 | -3.8* | nt | -11 | 4 | +
O=c1c(Br)c(N2CCCC2)cnn1-c1ccccc1 | -3 | 0.72 | 3 | 20 | 3 | nt
C=CCOC(=O)C1=C(C)OC(N)=C(C#N)C1c1ccco1 (stereo unspecified) | -2 | -0.5 | nt | -34 | -14 | nt
CCOC(=O)C1=C(SCC)c2cc3c(n2C1=O)CCCC3 | nt | -3.6* | 4 | -11 | 4 | +
Cn1cc([N+](=O)[O-])c(C(=O)Nc2nc(-c3ccc(Cl)cc3)cs2)n1 | 7 | -3.9* | 50 | -2 | 22 | +
COc1ccc(-c2csc3nc[nH]c(=O)c23)cc1 | 0 | -0.82 | 7 | -4 | -6 | nt
Cc1cc(C)cc(OC(=O)CS(=O)c2ccc(C(F)(F)F)cc2[N+](=O)[O-])c1 (stereo unspecified) | nt | -3.7* | 3 | 3 | 1 | +
Cc1ccc(C)c(OCC(=O)N2CCOCC2)c1 | -1 | -0.52 | 3 | 2 | 3 | nt
CC1=CC(=O)C=C(C)C1=NOS(=O)(=O)c1ccccc1 | -6 | -5* | 3 | 25 | -9 | +
Cc1nc2ccc(NS(=O)(=O)c3ccc4c(c3)OCCO4)cc2s1 | 0 | -0.37 | 2 | -12 | 8 | nt
CCOc1ccc(CC(=O)N2CCN=C2SC)cc1 | -6 | 0.91 | 6 | -6 | 2 | nt
C=CCn1c(SCC(=O)c2cc(C)n(Cc3cccs3)c2C)nnc1-c1ccncc1 | -1 | -0.37 | 5 | -1 | -7 | nt
Cc1cnc(NC(=O)c2nn(C)cc2[N+](=O)[O-])s1 | 0 | -3.6* | 4 | -18 | 6 | +
CC(=O)c1ccc(Sc2nnnn2-c2ccccc2)c([N+](=O)[O-])c1 | 0 | -4.3* | 3 | 14 | nt | i
O=C(Nc1ccc(N2CCCC2)c(Cl)c1)c1ccco1 | -4 | 1.8 | 3 | -3 | 9 | nt
Nc1ccc(O)cc1C(=O)OCC(=O)c1ccc(C2CCCCC2)cc1 | 1 | -3.5* | 2 | -1 | 5 | +
CCOc1ccc(NC(=O)CS(=O)(=O)c2cn(C)c3ccccc23)cc1 | 0 | 0.39 | 5 | -1 | -2 | nt
Cc1ccc(-c2nn(-c3ccccc3)cc2CO)o1 | 1 | -3.7* | 3 | -3 | 1 | i
